According to ChEMBL document CHEMBL2057154, “Discovery and optimization of novel purines as potent and selective CB2 agonists” (Bioorg Med Chem Lett, 2012):
In brackets after ≈: the same amount, converted by molar mass. Activity calls are given as the source filed them. No cut-off for these calls is given here.

Assays:
Cannabinoid receptor 2 [1] = target: T1, Cannabinoid receptor 2 (Homo sapiens, UniProt P34972); test: Agonist activity at human CB2 receptor expressed in CHO cells assessed as [35S]-GTPgammaS binding preincubated for 25 mins measured after 30 mins by scintillation proximity assay relative to control; format: functional, cell-based
T1 sequence (P34972 whole entry): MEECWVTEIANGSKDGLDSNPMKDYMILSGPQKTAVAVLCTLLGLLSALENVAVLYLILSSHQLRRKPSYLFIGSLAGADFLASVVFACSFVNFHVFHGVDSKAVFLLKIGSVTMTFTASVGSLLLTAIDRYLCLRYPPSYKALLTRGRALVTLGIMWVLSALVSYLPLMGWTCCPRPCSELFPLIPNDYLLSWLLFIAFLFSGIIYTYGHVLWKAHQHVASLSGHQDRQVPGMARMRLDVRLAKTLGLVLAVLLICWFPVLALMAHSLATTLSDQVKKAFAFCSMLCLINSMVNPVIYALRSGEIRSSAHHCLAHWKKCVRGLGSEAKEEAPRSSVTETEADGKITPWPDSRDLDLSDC

[2] = Drug metabolism in dog liver microsomes at 4 uM after 30 mins by LC-ESI/MS analysis; format: ADME, Canis lupus familiaris, Microsome; settings: read-out: Drug metabolism
Cannabinoid receptor 2 [3] = target: T1, Cannabinoid receptor 2; test: Agonist activity at human CB2 receptor expressed in CHO cells assessed as [35S]-GTPgammaS binding preincubated for 25 mins measured after 30 mins by scintillation proximity assay; format: functional, cell-based
Cannabinoid receptor 1 [4] = target: T2, Cannabinoid receptor 1 (Homo sapiens, UniProt P21554); test: Agonist activity at human CB1 receptor expressed in CHO cells assessed as [35S]-GTPgammaS binding preincubated for 25 mins measured after 30 mins by scintillation proximity assay; format: functional, cell-based
T2 sequence (P21554 whole entry): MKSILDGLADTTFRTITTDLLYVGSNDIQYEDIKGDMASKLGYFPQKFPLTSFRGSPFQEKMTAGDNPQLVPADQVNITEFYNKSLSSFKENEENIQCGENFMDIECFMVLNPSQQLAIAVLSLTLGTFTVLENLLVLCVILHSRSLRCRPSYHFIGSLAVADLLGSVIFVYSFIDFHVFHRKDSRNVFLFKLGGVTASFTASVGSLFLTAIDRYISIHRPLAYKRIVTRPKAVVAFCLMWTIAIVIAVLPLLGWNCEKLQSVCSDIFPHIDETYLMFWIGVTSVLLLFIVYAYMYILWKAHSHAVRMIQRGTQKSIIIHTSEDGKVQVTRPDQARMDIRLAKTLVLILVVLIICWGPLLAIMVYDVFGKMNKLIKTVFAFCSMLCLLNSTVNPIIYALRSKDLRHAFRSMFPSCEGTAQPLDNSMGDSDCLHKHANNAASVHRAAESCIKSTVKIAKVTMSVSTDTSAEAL

[5] = Drug metabolism in rat liver microsomes at 4 uM after 30 mins by LC-ESI/MS analysis; format: ADME, Microsome; settings: read-out: Drug metabolism
Homo sapiens [6] = organism: Homo sapiens; test: Selectivity ratio of EC50 for human CB1 receptor to EC50 for human CB2 receptor
[7] = Drug metabolism in human liver microsomes at 4 uM after 30 mins by LC-ESI/MS analysis; format: ADME, Microsome; settings: read-out: Drug metabolism
[8] = Solubility of the compound in simulated gastrointestinal fluid at pH 6.8; format: physicochemical
Method in brief: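 Solubility determined in simulated GI fluid at pH 6.8.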

Rattus norvegicus [9] = test: Induction of hypothermia in monoiodoacetic acid rat model of osteoarthritic pain at 0.5 mg/kg, ip; format: organism-based; set-up: dose 0.5 mg/kg, route intraperitoneal; settings: in vivo
Method in brief: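 Rats given the non-selective cannabinoid agonist (positive control) at 0.5 mg/kg ip. Body temperature drop was the read-out, used as an in vivo marker of central CB1 receptor activation.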

Rattus norvegicus [10] = test: Analgesic activity in monoiodoacetic acid rat model of osteoarthritic pain assessed as decrease in pain at 3 mg/kg, po measured after 29 days relative to control; format: functional, organism-based; set-up: dose 3 mg/kg
Rattus norvegicus [11] = test: Analgesic activity in monoiodoacetic acid rat model of osteoarthritic pain assessed as decrease in pain at 10 mg/kg, po measured after 29 days relative to control; format: functional, organism-based; set-up: dose 10 mg/kg
[12] = Volume of distribution in Sprague-Dawley rat at 1 mg/kg, iv; format: ADME, organism-based; set-up: dose 1 mg/kg, route intravenous; settings: in vivo
Method in brief: (§1)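 Male Sprague–Dawley rats dosed 1 mg/kg iv and 1 mg/kg po; plasma pharmacokinetic parameters derived from the iv and oral arms.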

Cannabinoid receptor 2 [13] = target: T1, Cannabinoid receptor 2; test: Displacement of [3H]-CP-55,940 from human CB2 receptor expressed in CHO cells; format: cell-based
[14] = (§2) Binding affinity to 5HT1; set-up: species or system Homo sapiens
Cannabinoid receptor 1 [15] = target: T2, Cannabinoid receptor 1; test: Agonist activity at human CB1 receptor expressed in CHO cells assessed as [35S]-GTPgammaS binding preincubated for 25 mins measured after 30 mins by scintillation proximity assay relative to control; format: functional, cell-based
[16] = Lipophilicity, log P of the compound; format: physicochemical; settings: octanol/water
Rattus norvegicus [17] = test: Hepatic clearance in Sprague-Dawley rat at 1 mg/kg, iv; format: ADME, organism-based, Liver; set-up: dose 1 mg/kg, route intravenous; settings: in vivo; method in brief: as §1
[18] = Oral bioavailability in Sprague-Dawley rat at 1 mg/kg; format: ADME, organism-based; settings: in vivo; method in brief: as §1
Rattus norvegicus [19] = test: Analgesic activity in monoiodoacetic acid rat model of osteoarthritic pain assessed as decrease in pain at 10 mg/kg, po pretreated with CB2 antagonist SR144528 at 3 mg/kg, ip administered 30 mins prior to compound treatment; format: functional, organism-based
Method in brief: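 SR-144528 given at 3 mg/kg ip 30 min before the oral test dose (10 mg/kg) in the rodent monoiodoacetic acid osteoarthritic knee pain model.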

Cannabinoid receptor 2 [20] = target: T3, Cannabinoid receptor 2 (Rattus norvegicus, UniProt Q9QZN9); test: Displacement of [3H]-CP-55,940 from rat CB2 receptor expressed in CHO cells; format: cell-based
T3 sequence (Q9QZN9 whole entry): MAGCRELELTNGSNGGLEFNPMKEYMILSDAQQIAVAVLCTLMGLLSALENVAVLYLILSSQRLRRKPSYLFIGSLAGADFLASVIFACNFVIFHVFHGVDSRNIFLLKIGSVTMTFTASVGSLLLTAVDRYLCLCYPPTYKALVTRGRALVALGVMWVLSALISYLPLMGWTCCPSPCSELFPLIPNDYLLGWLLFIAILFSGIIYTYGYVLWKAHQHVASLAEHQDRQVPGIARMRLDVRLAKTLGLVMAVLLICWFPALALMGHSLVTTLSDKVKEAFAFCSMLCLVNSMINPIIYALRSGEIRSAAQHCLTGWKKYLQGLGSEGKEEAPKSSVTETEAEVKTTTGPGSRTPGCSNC

Cytochrome P450 2D6 = Cytochrome P450 2D6 (Homo sapiens, UniProt P10635); test: Inhibition of CYP2D6; format: ADME
Cytochrome P450 2D6, sequence (P10635 whole entry): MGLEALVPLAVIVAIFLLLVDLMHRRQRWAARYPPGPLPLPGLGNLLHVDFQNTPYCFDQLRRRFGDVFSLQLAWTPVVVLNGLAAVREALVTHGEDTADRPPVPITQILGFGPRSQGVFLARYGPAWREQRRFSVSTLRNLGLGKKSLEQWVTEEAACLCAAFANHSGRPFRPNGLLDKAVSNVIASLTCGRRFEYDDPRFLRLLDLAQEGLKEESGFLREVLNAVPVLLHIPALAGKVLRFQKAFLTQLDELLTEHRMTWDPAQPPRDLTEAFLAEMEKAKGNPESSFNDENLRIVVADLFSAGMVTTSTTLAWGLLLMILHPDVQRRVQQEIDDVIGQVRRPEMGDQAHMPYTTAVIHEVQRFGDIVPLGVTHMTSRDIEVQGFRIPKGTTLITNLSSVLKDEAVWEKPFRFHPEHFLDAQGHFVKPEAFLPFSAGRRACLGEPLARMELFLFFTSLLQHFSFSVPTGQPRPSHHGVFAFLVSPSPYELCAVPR

[21] = Dissociation constant, pKa of the compound; format: physicochemical
[22] = target: Voltage-gated inwardly rectifying potassium channel KCNH2 (Homo sapiens, UniProt Q12809); test: Displacement of [3H]dofetilide from human Erg expressed in human HEK293 cells; format: cell-based
Voltage-gated inwardly rectifying potassium channel KCNH2, sequence (Q12809 whole entry): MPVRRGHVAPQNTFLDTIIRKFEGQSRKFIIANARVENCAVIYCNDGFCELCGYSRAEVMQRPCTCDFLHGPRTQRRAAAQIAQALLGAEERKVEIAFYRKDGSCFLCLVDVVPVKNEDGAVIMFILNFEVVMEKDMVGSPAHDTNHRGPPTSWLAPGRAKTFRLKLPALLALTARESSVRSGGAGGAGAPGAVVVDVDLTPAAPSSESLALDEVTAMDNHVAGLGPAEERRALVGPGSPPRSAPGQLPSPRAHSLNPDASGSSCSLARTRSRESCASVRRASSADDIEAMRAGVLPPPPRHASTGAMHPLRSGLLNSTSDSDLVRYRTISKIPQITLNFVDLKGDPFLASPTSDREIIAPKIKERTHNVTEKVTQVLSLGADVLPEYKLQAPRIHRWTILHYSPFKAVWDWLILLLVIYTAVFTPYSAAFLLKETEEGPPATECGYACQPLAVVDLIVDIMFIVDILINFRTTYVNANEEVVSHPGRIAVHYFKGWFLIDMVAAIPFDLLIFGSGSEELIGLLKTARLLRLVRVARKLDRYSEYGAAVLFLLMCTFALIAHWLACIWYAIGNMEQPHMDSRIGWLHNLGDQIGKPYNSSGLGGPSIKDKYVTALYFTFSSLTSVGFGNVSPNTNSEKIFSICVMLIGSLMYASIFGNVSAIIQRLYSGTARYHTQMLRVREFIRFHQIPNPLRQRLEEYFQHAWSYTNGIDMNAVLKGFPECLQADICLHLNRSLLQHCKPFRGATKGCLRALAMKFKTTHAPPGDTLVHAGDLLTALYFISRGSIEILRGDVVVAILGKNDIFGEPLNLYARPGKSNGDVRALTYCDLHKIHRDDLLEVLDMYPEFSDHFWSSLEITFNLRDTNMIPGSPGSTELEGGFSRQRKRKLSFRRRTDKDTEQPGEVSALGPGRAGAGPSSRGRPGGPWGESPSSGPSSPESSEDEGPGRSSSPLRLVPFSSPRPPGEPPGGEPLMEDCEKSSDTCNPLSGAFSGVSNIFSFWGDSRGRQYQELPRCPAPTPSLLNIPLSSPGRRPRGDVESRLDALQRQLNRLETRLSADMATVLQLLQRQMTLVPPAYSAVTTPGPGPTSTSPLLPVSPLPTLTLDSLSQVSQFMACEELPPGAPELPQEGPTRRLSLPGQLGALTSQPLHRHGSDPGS
Method in brief: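 hERG affinity measured by [3H]-dofetilide displacement from hERG channels stably expressed in HEK293 cells.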

cytochrome P450 = cytochrome P450 (Homo sapiens, UniProt P04798+P05177+P05181+P08684+P10632+P10635+P11509+P11712+P13584+P20813+P20815+P20853+P24462+P24903+P33260+P33261+P51589+P78329+P98187+Q02928+Q08477+Q16678+Q16696+Q5TCH4+Q6VVX0+Q7Z449+Q8TAV3+Q96SQ9+Q9HB55); test: Inhibition of cytochrome P450; format: ADME
[23] = Ratio of drug uptake in brain to plasma of Sprague-Dawley rat; format: ADME; settings: read-out: BPR
Homo sapiens [24] = organism: Homo sapiens; test: as §2
[25] = Aqueous solubility of the compound at pH 7; format: physicochemical; settings: buffer

Row | SMILES | Efficacy (Cannabinoid receptor 2 [1]) [%] | metabolised at 0.5 h, 4 µM [2] [%] | EC50 (Cannabinoid receptor 2 [3]) [nM] | EC50 (Cannabinoid receptor 1 [4]) [nM] | metabolised at 0.5 h, 4 µM [5] [%] | Ratio EC50 (Homo sapiens [6]) | metabolised at 0.5 h, 4 µM [7] [%] | further results
1 | COC(=O)NCCn1c(-c2ccccc2Cl)nc2c(N3CCN(C)CC3)nc(C)nc21 | 79.5 | 62 | 47.5 | > 100000 | 25 | > 2110 | 14 | –
2 | Cc1nc(N2CCC(C)CC2)c2cc(-c3ccccc3)sc2n1 | 85.3 | 75 | 199 | > 100000 | 93 | > 502 | 49 | –
3 | CC(=O)N1CCN(c2nc(C)nc3sc(-c4ccccc4)cc23)CC1 | 95.4 | 62 | 184 | > 100000 | 28 | > 543 | 25 | solubility [8]: 41 µM (≈ 14.5 µg/mL)
4 | CCCCCCC(C)(C)c1ccc([C@@H]2C[C@H](O)CC[C@H]2CCCO)c(O)c1 [CP-55940] | – | – | – | – | – | – | – | Activity (Rattus norvegicus [9]): Toxic
5 | O=C(O)Cc1ccccc1Nc1c(Cl)cccc1Cl | – | – | – | – | – | – | – | Activity (Rattus norvegicus [10]): Active
6 | CCN1CCN(c2nc(C)nc3sc(-c4ccccc4)cc23)CC1 | 84.5 | 97 | 24.8 | 2600 | 94 | 104 | 73 | Activity (Rattus norvegicus [11]): Active; Vd [12]: 10 L/kg; Ki (Cannabinoid receptor 2 [13]): 82 nM; Ki [14]: 1000 nM; Efficacy (Cannabinoid receptor 1 [15]): 73.6%; logP [16]: 3.7; CLH (Rattus norvegicus [17]): 90 mL/min/kg; bioavailability [18]: 91%; Activity (Rattus norvegicus [19]): inactive; solubility [8]: > 200 µM; Ki (Cannabinoid receptor 2 [20]): 16 nM; IC50 (Cytochrome P450 2D6): 3000 nM; pKa [21]: 7.5; IC50 [22]: > 10000 nM
7 | CCN1CCN(c2nc(C)nc3c2nc(-c2ccccc2Cl)n3C)CC1 | – | – | – | – | – | – | – | IC50 (cytochrome P450): > 10000 nM; Kp [23]: 1; Activity (Homo sapiens [24]): Active; solubility [25]: > 2000 µg/mL; logP [16]: 3.1
8 | Cc1nc(N2CCN(C)CC2)c2cc(-c3ccccc3)sc2n1 | 90.6 | 97 | 44.4 | 5910 | 95 | 133 | 56 | Efficacy (Cannabinoid receptor 1 [15]): 70.9%
